# Bioassay records as filed in PubChem.
# Shown is part of a subset that was picked to be rich in hits.
# INS promoter act: TRM-6 insulin promoter activation; AID 1296; activation, % at 2 µM; TRM-6 cells, insulin promoter eGFP reporter, imaging; plate-scaled: unstimulated 0, stimulated control 100; hit rate 0.81% among 130,000;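 active = activation at 2 µM above a set limit, confirmed on inspection of the cell images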;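 note: share of cells whose green reporter signal exceeds an intensity cutoff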
#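 material = TRM-6 human fetal islet cells, insulin promoter–eGFP reporter | input = 1,000 TRM-6 cells seeded per well | benchmarks = stimulated versus unstimulated wells as plate controls | measured by = automated fluorescence imaging of paraformaldehyde-fixed, Hoechst-counterstained cells, green channel | schedule = compound exposure 48 h, 37 °C | reagent = tamoxifen at 0.75 µM added at seeding for reporter induction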
# A number is an active result; . = inactive.
SMILES,INS promoter act
O=C(Cn1cc(C(=O)c2ccccc2F)c2ccccc21)NC1CC1,.
O=C(c1ccco1)C12CN3CN(CN(C3)C1)C2,.
O=c1[nH]c(O)c(/C=C2\C=NN=C2c2ccccc2)c(=O)[nH]1,.
COc1ccc(/C=C2/C(=O)NC(=O)N(c3ccc(C)c(C)c3)C2=O)cc1CN1C(=O)c2ccccc2C1=O,.
Cc1c(C=O)c2ccccc2n1Cc1cccc(F)c1,.
CC1=CC(=O)NP(=O)(Oc2ccc3ccccc3c2)N1 (configuration not stated),.
CC(Cc1ccccc1)NC(=O)/C=C/C(=O)O (configuration not stated),.
CC1CCN(C(=O)c2ccc(N3CC4CC(C3)c3cccc(=O)n3C4)c([N+](=O)[O-])c2)CC1 (configuration not stated),.
CSCCC(N=Cc1c(O)n(-c2ccc(Br)cc2)c(=O)[nH]c1=O)C(=O)OC(C)(C)C (configuration not stated),.
COc1ccc(-n2c(C)cc(C(=O)C[N+]34CCN(CC3)CC4)c2C)cc1,.
CCN1CCN(C(=O)Cc2c(C)n(C(=O)c3ccc(Cl)cc3)c3ccc(OC)cc23)CC1,.
O=C(c1ccc2c(c1)ncn2-c1ccc(F)cc1F)N1CCC2(CC1)OCCO2,486
CSc1ccc(C(=O)C(C)(C)N2CCOCC2)cc1,.
C[C@]12CCC(=O)C=C1CC[C@@H]1[C@@H]2C(=O)C[C@]2(C)C(=O)CC[C@@H]12,.
CN(CCCCC(=O)/C=N/O)Cc1ccccc1 (tested in a mixture with another compound),.
Cc1ccc2c(c1)C1CN(C)CCC1N2C(=O)/C(C#N)=C/c1ccc2c(c1)OCO2 (configuration not stated),.
O=c1c2ccccc2nc(/C=C/c2ccc([N+](=O)[O-])o2)n1-c1ccc(O)cc1,525
CC1CN=C(NCc2ccc(F)cc2)S1 (configuration not stated),.
CCOc1ccc(-n2c(-c3ccoc3)nc3ccccc3c2=O)cc1,.
Cc1cccc(C)c1NC(=O)c1cccn(Cc2ccc3c(c2)OC(F)(F)O3)c1=O,.
Cc1cc(C(=O)N2CCC3(CC2)OCCO3)cs1,.
CN(C)CP(=O)(O)CN(C)C=O,.
O=C(/C=C/c1ccccc1)NCCc1cnc[nH]1,.
OC1(c2ccc(F)cc2)CC2CCC(C1)N2Cc1nnnn1C1CCCCC1 (configuration not stated),.
CC1CCCC(C2(O)C(=O)Nc3ccccc32)C1=O (configuration not stated),.
SMILES,INS promoter act
Cc1noc(C)c1C(=O)N1CCC2(CC1)OCCO2,.
CCCCn1c(O)c(C(CC)=NCc2ccc(F)cc2)c(=O)[nH]c1=O,.
C=CCn1c(O)c(C(CC)=NCCc2ccccc2)c(=O)[nH]c1=O,550
C=CCn1c(O)c(C(C)=NCCc2ccccc2)c(=O)[nH]c1=O,.
Cc1c2ccncc2c(C)c2c1[nH]c1ccccc12,354
O=C(COc1ccc(Cl)cc1)N1CCN(C/C=C/c2ccccc2)CC1,.
C(#CCN1CCOCC1)COCC#Cc1ccccc1,79
O=C1NC(=O)N(c2ccc(Br)cc2)C(=O)/C1=C/c1ccsc1,.
Cc1cc(Cl)ccc1OCCCC(=O)NCc1cccs1,.
Cc1ccc(-c2ccc(=O)n(CCC(=O)N3CCC4(CC3)OCCO4)n2)cc1,.
CC(C)=CCOc1c2occc2cc2ccc(=O)oc12,.
COc1ccc(O)c(C(C)(C)C)c1,.
O=C(CCCOc1ccc(Cl)cc1Cl)N1CCC2(CC1)OCCO2,.
O=C(CNC1CCCCC1)N1CCC2(CC1)OCCO2,658
CSc1ncc(/C=C2/C(=O)NC(=O)N(c3ccc(Cl)cc3)C2=O)cn1,260
COc1ccc(C(=O)C(C)(C)NO)cc1,469
COc1ccc(C(=O)C(Cc2ccccc2)N(C)C)cc1 (configuration not stated),.
O=c1cc(C(F)(F)F)c2cc3c4c(c2o1)CCCN4CCC3,164
Cc1ccc(-c2nc3ccccc3c(=O)n2-c2nccs2)cc1,.
Cc1ccccc1-n1c(O)c(C=NCCN2CCOCC2)c(=O)[nH]c1=O,.
